The target in one assay is Carbonic anhydrase 12 (Homo sapiens, UniProt O43570). In words: Inhibition of human CA12 preincubated for 15 mins by phenol red dye based stopped flow CO2 hydration assay.
Another assay concerns the target Carbonic anhydrase 4 (Homo sapiens, UniProt P22748). In words: Inhibition of human CA4 preincubated for 15 mins by phenol red dye based stopped flow CO2 hydration assay.
For the next assay, the target named is Carbonic anhydrase 9 (Homo sapiens, UniProt Q16790). In words: Inhibition of human CA9 preincubated for 15 mins by phenol red dye based stopped flow CO2 hydration assay.
Assay [1] relates to Mus musculus. In words: Antihyperalgesic activity in CFA induced CD-1 albino mouse assessed as inhibition of mechanical hyperalgesia by measuring paw withdrawal latency at 220 mg/kg, po measured every 20 mins by paw pressure test. The format is functional, organism-based. The method, boiled down:
(§1)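 Mechanical hyperalgesia measured by Paw Pressure test before dosing and every 20 min afterward, as paw-withdrawal latency (s). Values are means of 6 mice over 2 experimental sets; statistics vs pretest (0 min) and vs vehicle-treated controls.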

In assay [2] the test system is Mus musculus. In words: Antihyperalgesic activity in CFA induced CD-1 albino mouse assessed as inhibition of thermal hyperalgesia by measuring licking latency at 220 mg/kg, po measured every 20 mins by hot plate test. It is filed as functional, organism-based. An outline of the steps: (§2)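 Hot plate test before dosing and every 20 min after. Time (s) to first hind-paw licking recorded. Mean of 6 mice from 2 experimental sets; compared with pretest (0 min) and vehicle controls.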
For orientation: In hot-plate and tail-flick tests a longer latency is read as antinociception.

Assay [3] has as its system Mus musculus. In words: Antihyperalgesic activity in CFA induced CD-1 albino mouse assessed as inhibition of mechanical allodynia by measuring paw withdrawal threshold at 330 mg/kg, po measured after 20 to 100 mins by von frey test. The format is functional, organism-based. Particulars: time 20-100 min. The method, boiled down:
(§3)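 Von Frey testing before dosing and every 20 min afterward. Read-out is the weight (g) the animal tolerated on the paw. Mean of 6 mice from 2 experimental sets; compared with pretest (0 min) and with vehicle-treated controls.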

Assay [4] has as its system Mus musculus. In words: Antihyperalgesic activity in CFA induced CD-1 albino mouse assessed as inhibition of thermal hyperalgesia by measuring licking latency at 330 mg/kg, po measured after 20 to 100 mins by hot plate test. Particulars: time 20-100 min. The format is functional, organism-based. The method, boiled down: as §2
In assay [5] the test system is Mus musculus. In words: Antihyperalgesic activity in CFA induced CD-1 albino mouse assessed as inhibition of mechanical allodynia by measuring paw withdrawal threshold at 220 mg/kg, po measured every 20 mins by von frey test. The format is functional, organism-based. An outline of the steps:
as §3

The next assay deals with Carbonic anhydrase 1 (Homo sapiens, UniProt P00915). In words: Inhibition of human CA1 preincubated for 15 mins by phenol red dye based stopped flow CO2 hydration assay.
Carbonic anhydrase 1, sequence (P00915 whole entry): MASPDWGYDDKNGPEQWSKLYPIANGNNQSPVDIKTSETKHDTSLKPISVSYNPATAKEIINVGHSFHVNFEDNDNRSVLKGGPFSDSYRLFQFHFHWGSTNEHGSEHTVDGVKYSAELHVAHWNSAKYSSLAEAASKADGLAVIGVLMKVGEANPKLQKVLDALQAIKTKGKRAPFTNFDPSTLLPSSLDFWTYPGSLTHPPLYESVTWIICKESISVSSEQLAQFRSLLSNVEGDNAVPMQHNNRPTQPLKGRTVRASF
The target of a further assay is Carbonic anhydrase 7 (Homo sapiens, UniProt P43166). In words: Inhibition of human CA7 preincubated for 15 mins by phenol red dye based stopped flow CO2 hydration assay.
Carbonic anhydrase 7, sequence (P43166 whole entry): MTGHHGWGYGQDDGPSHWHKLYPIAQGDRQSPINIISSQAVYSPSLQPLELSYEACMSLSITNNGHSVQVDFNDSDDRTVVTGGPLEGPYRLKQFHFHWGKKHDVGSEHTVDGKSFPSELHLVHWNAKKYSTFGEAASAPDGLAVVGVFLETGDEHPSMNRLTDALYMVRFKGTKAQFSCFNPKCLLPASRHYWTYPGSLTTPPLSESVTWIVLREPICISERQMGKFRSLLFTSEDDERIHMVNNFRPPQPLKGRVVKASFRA
Assay [6] has as its system Mus musculus. In words: Antihyperalgesic activity in CFA induced CD-1 albino mouse assessed as inhibition of mechanical hyperalgesia by measuring paw withdrawal latency at 330 mg/kg, po measured after 20 to 100 mins by paw pressure test. It is filed as functional, organism-based. Particulars: time 20-100 min. The method, boiled down:
as §1

In a further assay the target is Carbonic anhydrase 2 (Homo sapiens, UniProt P00918). In words: Inhibition of human CA2 preincubated for 15 mins by phenol red dye based stopped flow CO2 hydration assay.
The subject of assay [7] is Mus musculus. In words: Antihyperalgesic activity in po dosed CFA induced CD-1 albino mouse assessed as inhibition of mechanical hyperalgesia by measuring paw withdrawal latency measured every 20 mins by paw pressure test. It is filed as functional, organism-based. Particulars: dose 50-200 mg/kg. The method, boiled down:
as §1

Assay [8] has as its system Mus musculus. In words: Antihyperalgesic activity in po dosed CFA induced CD-1 albino mouse assessed as inhibition of thermal hyperalgesia by measuring licking latency measured every 20 mins by hot plate test. The format is functional, organism-based. Particulars: dose 50-200 mg/kg. The method, boiled down:
as §2

For assay [9], the system named is Mus musculus. In words: Antihyperalgesic activity in CFA induced CD-1 albino mouse assessed as inhibition of mechanical allodynia by measuring paw withdrawal threshold at 50 to 200 mg/kg, po measured after 80 mins by von frey test. It is filed as functional, organism-based. Particulars: dose 50-200 mg/kg. The method, boiled down: as §3
In assay [10] the test system is Mus musculus. In words: Antihyperalgesic activity in CFA induced CD-1 albino mouse assessed as inhibition of mechanical hyperalgesia by measuring paw withdrawal latency at 50 to 200 mg/kg, po measured after 40 mins by paw pressure test. The format is functional, organism-based. Particulars: dose 50-200 mg/kg. The method, boiled down: as §1
For assay [11], the system named is Mus musculus. In words: Antihyperalgesic activity in CFA induced CD-1 albino mouse assessed as inhibition of thermal hyperalgesia by measuring licking latency at 50 to 200 mg/kg, po measured after 80 mins by hot plate test. The format is functional, organism-based. Particulars: dose 50-200 mg/kg. An outline of the steps: as §2
For assay [12], the system named is Mus musculus. In words: Antihyperalgesic activity in CFA induced CD-1 albino mouse assessed as inhibition of mechanical allodynia by measuring paw withdrawal threshold at 50 to 200 mg/kg, po measured after 40 mins by von frey test. Particulars: dose 50-200 mg/kg. It is filed as functional, organism-based. The method, boiled down:
as §3

Assay [13] relates to Mus musculus. In words: Antihyperalgesic activity in CFA induced CD-1 albino mouse assessed as inhibition of mechanical hyperalgesia by measuring paw withdrawal latency at 50 to 200 mg/kg, po measured after 80 mins by paw pressure test. It is filed as functional, organism-based. Particulars: dose 50-200 mg/kg. An outline of the steps:
as §1

In assay [14] the test system is Mus musculus. In words: Antihyperalgesic activity in CFA induced CD-1 albino mouse assessed as inhibition of thermal hyperalgesia by measuring licking latency at 50 to 200 mg/kg, po measured after 40 mins by hot plate test. The format is functional, organism-based. Particulars: dose 50-200 mg/kg. An outline of the steps: as §2
The subject of assay [15] is Mus musculus. In words: Antihyperalgesic activity in po dosed CFA induced CD-1 albino mouse assessed as inhibition of mechanical allodynia by measuring paw withdrawal threshold measured every 20 mins by von frey test. It is filed as functional, organism-based. Particulars: dose 50-200 mg/kg. The method, boiled down: as §3
The test system of assay [16] is Mus musculus. In words: Antihyperalgesic activity in CFA induced CD-1 albino mouse assessed as increase in pain threshold by measuring licking latency at 405 mg/kg, po measured after 40 mins by hot plate test. The format is functional, organism-based. An outline of the steps: (§4)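 Mice received an intraplantar CFA injection, and vehicle-treated animals served as controls. Thermal hyperalgesia was measured by hot plate as time in s to the first hind-paw licking. Readings were taken before dosing and every 20 min afterwards. Values are the mean of 6 mice from 2 experimental sets.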

Assay [17] concerns Mus musculus. In words: Antihyperalgesic activity in CFA induced CD-1 albino mouse assessed as increase in pain threshold by measuring paw withdrawal latency at 270 mg/kg, po measured after 40 mins by von frey test. The format is functional. The method, boiled down: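 Intraplantar CFA was used to induce inflammatory pain in mice, with vehicle-treated controls. Mechanical allodynia was measured by Von Frey test as the weight (g) tolerated on the paw, before dosing and every 20 min after. Values are the mean of 6 mice from 2 experimental sets.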

The test system of assay [18] is Mus musculus. In words: Antihyperalgesic activity in CFA induced CD-1 albino mouse assessed as increase in pain threshold by measuring paw withdrawal latency at 270 mg/kg, po measured after 40 mins by paw pressure test. The format is functional. The method, boiled down:
(§5)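 Inflammatory pain was induced by intraplantar CFA, with vehicle-treated controls. Mechanical hyperalgesia was measured by paw pressure test as paw withdrawal latency (s), before dosing and every 20 min after. Values are the mean of 6 mice from 2 experimental sets.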

Assay [19] deals with Mus musculus. In words: Antihyperalgesic activity in CFA induced CD-1 albino mouse assessed as increase in pain threshold by measuring paw withdrawal latency at 405 mg/kg, po measured after 40 mins by paw pressure test. It is filed as functional, organism-based. An outline of the steps:
as §5

Assay [20] deals with Mus musculus. In words: Antihyperalgesic activity in CFA induced CD-1 albino mouse assessed as inhibition of mechanical allodynia by measuring paw withdrawal threshold at 270 to 405 mg/kg, po measured every 20 mins by von frey test. The format is functional, organism-based. Particulars: dose 270-405 mg/kg.
The subject of assay [21] is Mus musculus. In words: Antihyperalgesic activity in CFA induced CD-1 albino mouse assessed as increase in pain threshold by measuring licking latency at 270 mg/kg, po measured after 40 mins by hot plate test. It is filed as functional, organism-based. The method, boiled down:
as §4

In assay [22] the test system is Mus musculus. In words: Antihyperalgesic activity in CFA induced CD-1 albino mouse assessed as inhibition of mechanical hyperalgesia by measuring paw withdrawal latency at 270 to 405 mg/kg, po measured every 20 mins by paw pressure test. The format is functional, organism-based. Particulars: dose 270-405 mg/kg. The method, boiled down: as §5
Assay [23] relates to Mus musculus. In words: Antihyperalgesic activity in CFA induced CD-1 albino mouse assessed as increase in pain threshold by measuring paw withdrawal latency at 405 mg/kg, po measured after 40 mins by von frey test. The format is functional, organism-based.

Active and inactive are the calls of the source.

Carbonic anhydrase 12, sequence (O43570 whole entry): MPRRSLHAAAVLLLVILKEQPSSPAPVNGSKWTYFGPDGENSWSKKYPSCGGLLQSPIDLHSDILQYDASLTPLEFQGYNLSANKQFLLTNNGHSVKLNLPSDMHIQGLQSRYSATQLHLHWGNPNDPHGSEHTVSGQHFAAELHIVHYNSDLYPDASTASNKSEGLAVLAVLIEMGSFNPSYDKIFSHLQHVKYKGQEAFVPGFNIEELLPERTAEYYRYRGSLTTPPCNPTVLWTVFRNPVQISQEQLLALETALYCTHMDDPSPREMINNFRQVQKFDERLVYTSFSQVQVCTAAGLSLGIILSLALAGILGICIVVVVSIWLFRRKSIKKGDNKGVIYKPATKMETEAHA
Carbonic anhydrase 4, sequence (P22748 whole entry): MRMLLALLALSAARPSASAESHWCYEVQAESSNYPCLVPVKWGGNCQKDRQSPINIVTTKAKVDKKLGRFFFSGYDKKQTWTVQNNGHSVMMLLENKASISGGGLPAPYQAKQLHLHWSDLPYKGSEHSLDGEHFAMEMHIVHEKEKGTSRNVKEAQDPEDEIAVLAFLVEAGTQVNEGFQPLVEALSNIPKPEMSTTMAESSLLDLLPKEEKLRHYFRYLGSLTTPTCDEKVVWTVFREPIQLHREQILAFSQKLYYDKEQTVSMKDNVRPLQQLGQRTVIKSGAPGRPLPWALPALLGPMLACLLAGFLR

On to `CC(=O)Sc1ccccc1C(=O)O`, for which the Ki at Carbonic anhydrase 12 came out at 14 µM; on Carbonic anhydrase 4 it was 77.3 µM; on Carbonic anhydrase 9 it was 10.9 µM; on Carbonic anhydrase 1, 72.5 µM; at Carbonic anhydrase 7, 18.5 µM; on Carbonic anhydrase 2, 64.3 µM. Moreover, the result in the assay on Mus musculus [1], in the assay on Mus musculus [2], with Mus musculus [3], with Mus musculus [4], with Mus musculus [5] and in the assay on Mus musculus [6] was Active.
For `CC(=O)Oc1ccccc1C(=O)O` [ASPIRIN], the Activity entry in the assay with Mus musculus [7], with Mus musculus [8] and in the assay on Mus musculus [15] was “Dose-Dependent Effect” throughout. The inhibition constant (Ki) at Carbonic anhydrase 12, on Carbonic anhydrase 4, on Carbonic anhydrase 9, at Carbonic anhydrase 1 and on Carbonic anhydrase 7 was > 100 µM in each case. The outcome in the assay on Mus musculus [9], in the assay with Mus musculus [11] and in the assay on Mus musculus [13] was inactive. Moreover, the result with Mus musculus [10], in the assay with Mus musculus [12] and with Mus musculus [14] was Active.
`CC(=O)[Se]c1ccccc1C(=O)O`: the result with Mus musculus [16], in the assay on Mus musculus [19] and with Mus musculus [23] was inactive. In addition, the Activity in the assay with Mus musculus [17] and in the assay on Mus musculus [18] was >50% each time. The Ki came out at 8.2 µM at Carbonic anhydrase 12; 48 µM at Carbonic anhydrase 4; 1.4 µM on Carbonic anhydrase 9; 5.2 µM on Carbonic anhydrase 1; 5.2 µM on Carbonic anhydrase 7; 32 µM on Carbonic anhydrase 2. In addition, the result with Mus musculus [20], in the assay with Mus musculus [21] and in the assay on Mus musculus [22] was Active.

Usually Ki stands for a measure of affinity in units of concentration, obtained from inhibition or displacement. High values mean lower affinity, low ones higher affinity.

The values above are taken from ChEMBL document CHEMBL5614453 (ACS Med Chem Lett, 2024).
